ChEMBL document CHEMBL1158783, “Neoflavonoids and related constituents from Nepalese propolis and their nitric oxide production inhibitory activity” (J Nat Prod, 2005)

Tested on: not listed separately
Experiment: Cytotoxicity against mouse J774.1 cells at > 50 uM by MTT assay
Assay type: cell-based
Conditions: not given; call rule not given here

SMILES | Activity
C=CC(c1ccccc1)[C@H]1C[C@@H](O)C=CC1=O (stereo not given in full) | Active
C=CC(c1ccccc1)[C@@H]1C[C@@H](O)C=CC1=O (stereo not given in full) | Active

Tested on: J774.1
Experiment: Inhibition of LPS-induced NO production in mouse J774.1 cells after 24 hrs by Griess reagent assay
Assay type: functional, cell-based
Conditions: J774.1, 24 h
In short: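 J774.1 cells grown in RPMI 1640 with penicillin G, streptomycin and 10% FCS, seeded at 1 × 10⁵ cells/well and left to adhere for 2 h at 37 °C, 5% CO₂. Fresh medium with LPS (10 µg/mL) plus compound was then added for 24 h. Supernatant nitrite was read with Griess reagent (10 min, room temperature, A550), medium-blank corrected, and compared with an LPS-only control. IC50 taken from the mean of four determinations.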

IC50 [µM] | SMILES
100 | C=C[C@@H](c1ccccc1)[C@@H]1C[C@@H](O)[C@@H](OC)C[C@@H]1O
8.4 | C=C[C@@H](c1ccccc1)c1ccc(O)c(O)c1
15.4 | COc1cc(O)c(C(=O)c2ccccc2)cc1O [CEAROIN]
6.3 | C=CC(c1ccccc1)c1cc(O)c(OC)cc1O (stereo not given) [OBTUSAQUINOL]
9.6 | C=C[C@H](c1ccccc1)[C@@H]1C[C@@H](O)[C@@H](OC)CC1=O
29.3 | O=C(/C=C/c1ccc(O)cc1)c1ccc(O)cc1O [ISOLIQUIRITIGENIN]
10.2 | C=C[C@H](C1=CC(=O)C(OC)=CC1=O)c1ccccc1
0.5 | C=CC(c1ccccc1)[C@H]1C[C@@H](O)C=CC1=O (stereo not given in full)
5.5 | C=C[C@@H](c1ccccc1)c1ccc(O)cc1O
13.2 | C=C[C@@H](c1ccccc1)[C@@H]1C[C@@H](O)[C@@H](OC)CC1=O
19.2 | COC1=CC(=O)CCC1(O)C/C=C/c1ccccc1 (stereo not given)
48.5 | C=CC(c1ccccc1)[C@@H]1C[C@H](O)C(OC)=CC1=O (stereo not given in full)
2.3 | C=CC(c1ccccc1)[C@H]1C[C@@H](O)C[C@@H](OC)C1=O (stereo not given in full)
0.5 | C=CC(c1ccccc1)[C@@H]1C[C@@H](O)C=CC1=O (stereo not given in full)
5.4 | COc1ccc2c(c1)O[C@H]1c3ccc(O)c(O)c3OC[C@@H]21
4.8 | O=C(/C=C/c1ccc(O)c(O)c1)OCCc1ccccc1 [CAFFEIC ACID PHENETHYL ESTER]
9.6 | C=CC(c1ccccc1)[C@H]1C[C@@H](O)[C@@H](OC)CC1=O (stereo not given in full)
3.4 | COc1ccc2c(c1O)O[C@@H]1c3ccc(O)cc3OC[C@H]21
